Active and inactive are the calls of the source. The calls are words filed in the database; no cut-off is given here.
Assays:
[1] = tested on: MDA-MB-231; assay: Induction of E-cadherin protein expression in human MDA-MB-231 cells incubated with compound under normoxia for 1 hr followed by hypoxia induction and measured after 24 hrs by Western blot analysis; format: functional, cell-based
In short: (§1)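 MDA-MB-231 cells given 2, 5 or 10 μM under normoxia 1 h, then hypoxia 24 h; E-cadherin, vimentin, MMP-2, MMP-9 by western blot, GAPDH loading control; three independent experiments.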

[2] = tested on: MDA-MB-231; assay: Inhibition of vimentin protein expression in human MDA-MB-231 cells incubated with compound under normoxia for 1 hr followed by hypoxia induction and measured after 24 hrs by Western blot analysis; format: functional, cell-based; in short: as §1
[3] = target: Hypoxia-inducible factor 1-alpha (Homo sapiens) (UniProt Q16665); assay: Potency index, ratio of IC50 for LW6 to IC50 for test compound for inhibition of HIF1alpha transcriptional activity in hypoxia-induced human HCCLM3 cells incubated with compound under normoxia for 1 hr followed by hypoxia induction and measured after 24 hrs by HRE-dependent dual luciferase reporter gene assay
[4] = tested on: HUVEC; assay: Antiangiogenic activity in HUVEC assessed as reduction in VEGF mRNA expression incubated with compound under normoxia for 1 hr followed by hypoxia induction and measured after 24 hrs by real time-PCR analysis; format: functional, cell-based; conditions: Homo sapiens
In short: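 HUVECs treated with 0.5 or 1 μM; VEGF mRNA by real-time PCR, normalized to GAPDH, compared with normoxia and untreated hypoxic controls; means ± SD of three independent experiments.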

[5] = tested on: MDA-MB-231; assay: Downregulation of MMP2 protein expression in human MDA-MB-231 cells incubated with compound under normoxia for 1 hr followed by hypoxia induction and measured after 24 hrs by Western blot analysis; format: functional, cell-based; in short: as §1
[6] = tested on: MDA-MB-231; assay: Inhibition of HIF1alpha accumulation in hypoxia-induced human MDA-MB-231 cells incubated with compound under normoxia for 1 hr followed by hypoxia induction and measured after 24 hrs by Western blot analysis; format: functional, cell-based
In short: (§2)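 MDA-MB-231, SKOV3 and HeLa cells exposed to hypoxia with compound at a range of concentrations; HIF-1α accumulation assessed by western blot.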

[7] = tested on: MDA-MB-231; assay: Induction of apoptosis in human MDA-MB-231 cells at 2 to 10 uM incubated for 24 hrs; format: cell-based; conditions: mda-mb-231, 24 h
[8] = Cytotoxicity against human HCCLM3 cells assessed as reduction in cell viability incubated for 48 hrs by MTT assay; format: cell-based
[9] = tested on: MDA-MB-231; assay: Inhibition of cell invasion in human MDA-MB-231 cells incubated with compound under normoxia for 1 hr followed by hypoxia induction and measured after 24 hrs by transwell assay/crystal violet staining based inverted microscopic method; format: functional
In short: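 Transwell with MDA-MB-231 cells in upper chamber on matrigel-precoated inserts; 2, 5, 10 μM under normoxia 1 h then hypoxia 24 h; invaded cells stained with crystal violet and counted; three experiments, means ± SD.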

[10] = target: Hypoxia-inducible factor 1-alpha (Homo sapiens) (UniProt Q16665); assay: Potency index, ratio of IC50 for 2-Methyl-N-phenethylthiazole-4-carboxamide to IC50 for test compound for inhibition of HIF1alpha transcriptional activity in hypoxia-induced human HCCLM3 cells incubated with compound under normoxia for 1 hr followed by hypoxia induction and measured after 24 hrs by HRE-dependent dual luciferase reporter gene assay
[11] = tested on: HUVEC; assay: Antiangiogenic activity in HUVEC assessed as disruption in capillary-like tubule formation at 5 uM incubated under hypoxia for 12 hrs by inverted microscopic method; format: functional, Homo sapiens
In short: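 HUVECs on matrigel-precoated wells, incubated under hypoxia with 5 μM compound; tubule branches photographed; three independent experiments.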

[12] = target: Hypoxia-inducible factor 1-alpha (Homo sapiens) (UniProt Q16665); assay: Induction of HIF1alpha (unknown origin) degradation
[13] = tested on: MDA-MB-231; assay: Antimetastatic activity against human MDA-MB-231 cells stable expressing luciferase xenografted in ip dosed BALB/c nude mouse assessed as reduction in lung colonization of tumor cells administered every 2 days for 3 weeks starting at 24 hrs post-trensfection and measured at 24 hrs after final dose by bioluminescent imaging assay; format: functional, organism-based
In short: (§3)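 Luciferase-expressing MDA-MB-231 cells injected into tail vein of BALB/c nude mice; i.p. vehicle or 15 and 30 mg/kg starting 24 h later, every 2 days for 20 days; bioluminescence imaged 24 h after last dose; lungs examined by H&E histology; n = 4 per group, mean ± SD.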

[14] = Toxicity in BALB/c nude mouse xenografted with human MDA-MB-231 cells stable expressing luciferase assessed as change in body weight at 15 to 30 mg/kg, ip administered every 2 days for 3 weeks starting at 24 hrs post-trensfection; format: organism-based; conditions: in vivo
In short: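 Tail-vein luciferase MDA-MB-231 lung-metastasis model in BALB/c nude mice; 15 or 30 mg/kg i.p. every 2 days for 20 days from 24 h post-injection; body weight recorded at study end.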

[15] = tested on: HCCLM3; assay: Inhibition of HIF1alpha accumulation in hypoxia-induced human HCCLM3 cells at 10 uM incubated with compound under normoxia for 1 hr followed by hypoxia induction and measured after 24 hrs by Western blot analysis; format: functional, cell-based
In short: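 LM3 cells treated at 10 μM under hypoxia; HIF-1α protein by western blot, LW6 as reference.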

[16] = tested on: HUVEC; assay: Antiangiogenic activity in HUVEC assessed as suppression of capillary-like tubule formation at 2 to 5 uM incubated under hypoxia for 12 hrs by inverted microscopic method; format: functional, cell-based; conditions: Homo sapiens
In short: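 HUVECs seeded on matrigel-precoated wells under hypoxia, treated at 2 or 5 μM; capillary-like tubule branches photographed; representative of three independent experiments.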

[17] = tested on: MDA-MB-231; assay: Antimetastatic activity against human MDA-MB-231 cells stable expressing luciferase xenografted in ip dosed BALB/c nude mouse assessed as reduction in lung colonization of tumor cells administered every 2 days for 3 weeks starting at 24 hrs post-trensfection and measured at 24 hrs after final doses by H and E staining method; format: functional, organism-based; in short: as §3
[18] = tested on: HeLa; assay: Inhibition of HIF1alpha accumulation in hypoxia-induced human HeLa cells incubated with compound under normoxia for 1 hr followed by hypoxia induction and measured after 24 hrs by Western blot analysis; format: functional, cell-based; in short: as §2
[19] = tested on: MDA-MB-231; assay: Inhibition of cell migration in human MDA-MB-231 cells incubated with compound under normoxia for 1 hr followed by hypoxia induction and measured after 24 hrs by wound healing assay based inverted microscopic method; format: functional
In short: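 Wound-healing: monolayer of MDA-MB-231 scratched, treated 2, 5, 10 μM or DMSO under normoxia 1 h then hypoxia 24 h; wound closure imaged; three independent experiments.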

[20] = tested on: SK-OV-3; assay: Inhibition of HIF1alpha accumulation in hypoxia-induced human SKOV3 cells incubated with compound under normoxia for 1 hr followed by hypoxia induction and measured after 24 hrs by Western blot analysis; format: functional, cell-based; in short: as §2
[21] = tested on: MDA-MB-231; assay: Downregulation of MMP9 protein expression in human MDA-MB-231 cells incubated with compound under normoxia for 1 hr followed by hypoxia induction and measured after 24 hrs by Western blot analysis; format: functional, cell-based; in short: as §1
[22] = tested on: MDA-MB-231; assay: Inhibition of cell growth in human MDA-MB-231 cells at 2 to 10 uM incubated for 24 hrs; format: cell-based; conditions: mda-mb-231, 24 h
[23] = tested on: HUVEC; assay: Antiproliferative activity against HUVEC at 2 to 5 uM; format: cell-based; conditions: human
[24] = target: Hypoxia-inducible factor 1-alpha (Homo sapiens) (UniProt Q16665); assay: Inhibition of HIF1alpha transcriptional activity in hypoxia-induced human HCCLM3 cells co-transfected with luciferase reporter plasmid containing five copies of HREs and pRL-SV40 plasmid encoding Renilla luciferase at 10 uM incubated with compound under normoxia for 1 hr followed by hypoxia induction and measured after 24 hrs by HRE-dependent dual luciferase reporter gene assay relative to control
In short: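 LM3 cells co-transfected with firefly luciferase reporter carrying five HRE copies plus pRL-SV40 Renilla plasmid; after transfection treated and kept under hypoxia; firefly luminescence normalized to Renilla. Single-point inhibition rate at 10 μM; IC50 for selected compounds.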

[25] = species on record: Danio rerio; assay: Antiangiogenic activity in […]/EGFP transgenic zebrafish embryo assessed as destruction of subintestinal vessel at 0.5 to 1 uM incubated for 24 hrs by confocal microscopic method; format: functional, organism-based
In short: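 Transgenic zebrafish with GFP-labeled vascular endothelium; embryos selected, […], exposed 24 h to 0.5 or 1 μM (DMSO vehicle, n = 10; apatinib 0.5 μM reference); SIVs imaged by confocal microscopy and counted per field; means ± SD, three independent experiments.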

Chain of Hypoxia-inducible factor 1-alpha (Homo sapiens) (Q16665 whole entry, looked up): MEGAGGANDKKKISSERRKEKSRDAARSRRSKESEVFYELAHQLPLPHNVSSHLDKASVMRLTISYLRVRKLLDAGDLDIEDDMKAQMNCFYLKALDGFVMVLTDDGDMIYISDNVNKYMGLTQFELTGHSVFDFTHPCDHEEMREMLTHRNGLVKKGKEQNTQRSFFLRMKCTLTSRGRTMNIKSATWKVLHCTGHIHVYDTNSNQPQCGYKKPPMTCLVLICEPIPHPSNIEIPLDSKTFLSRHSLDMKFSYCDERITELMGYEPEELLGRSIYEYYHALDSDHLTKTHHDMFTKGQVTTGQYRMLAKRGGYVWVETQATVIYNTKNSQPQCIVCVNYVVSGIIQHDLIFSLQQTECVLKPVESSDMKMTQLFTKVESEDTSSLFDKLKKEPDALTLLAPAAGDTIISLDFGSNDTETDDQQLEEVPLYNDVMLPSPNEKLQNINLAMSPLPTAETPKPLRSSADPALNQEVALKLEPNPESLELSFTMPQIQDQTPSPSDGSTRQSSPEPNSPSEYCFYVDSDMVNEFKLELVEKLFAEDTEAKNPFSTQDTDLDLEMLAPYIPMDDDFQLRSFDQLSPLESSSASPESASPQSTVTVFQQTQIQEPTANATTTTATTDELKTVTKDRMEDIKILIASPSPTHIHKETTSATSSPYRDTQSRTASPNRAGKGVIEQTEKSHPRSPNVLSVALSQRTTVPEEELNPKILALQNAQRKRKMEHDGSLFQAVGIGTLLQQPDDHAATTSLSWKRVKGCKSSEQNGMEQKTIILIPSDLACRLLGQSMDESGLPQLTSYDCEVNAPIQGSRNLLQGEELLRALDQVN

For `COc1ccccc1-c1ccc(C(=O)NCCc2ccccc2F)nc1`, the Activity [1] was “Dose-dependent effect”, the inhibition [2] was “Dose-dependent effect” and the Ratio IC50 [3] was 10. For the same molecule, the Activity [4] was “Dose-dependent effect”, the inhibition [5] was “Dose-dependent effect” and the inhibition [6] was “Dose-dependent effect”. For the same molecule, the Activity [7] was “Non-Toxic”, the CC50 at 48 h [8] was greater than 50 µM and the inhibition [9] was “Dose-dependent effect”. For the same molecule, the Ratio IC50 [10] was 170, the Activity [11] was 100% and the Activity [12] was “Active”. For the same molecule, the Activity [13] was “Dose-dependent effect”, the Activity [14] was “Non-Toxic” and the “HIF-1α accumulation inhibition (qualitative)” value [15] was “Active”. For the same molecule, the Activity [16] was “Active”, the Activity [17] was “Dose-dependent effect” and the inhibition [18] was “Dose-dependent effect”. For the same molecule, the inhibition [19] was “Dose-dependent effect”, the inhibition [20] was “Dose-dependent effect” and the inhibition [21] was “Dose-dependent effect”. The “growth inhibition (GI)” value [22] was “Non-Toxic”, the Activity [23] was “Non-Toxic” and the inhibition [24] was 91.4 to 97.7%. For the same molecule, the Activity [25] was “Active”.

From ChEMBL document CHEMBL4354811, “Discovery of Novel Aryl Carboxamide Derivatives as Hypoxia-Inducible Factor 1α Signaling Inhibitors with Potent Activities of Anticancer Metastasis” (J Med Chem, 2019)
